Results from PubChem BioAssay AID492951 (Molecular Libraries Program, Specialized Chemistry Center, …, 2010).
A number with no mark means an inactive call. Activity calls are given as the source filed them.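 How the source made its calls: active means inhibition above 10%; inactive means the rest.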

molecular target: Hexokinase-4 (Homo sapiens) (UniProt P35557); assay: hGlck enzyme activity off-target inhibitors – biochemical, recombinant hGlck, counter-screen for TbHK1 inhibitor project (AID 492951); conditions: G6PDH-coupled NADH absorbance 340 nm, at 10 µM; active compounds read high
Method in brief: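 Test system: purified recombinant human glucokinase (HK4) with G6PDH coupling enzyme / Reagent: 20 mM glucose as reaction starter, plus 1 mM ATP / Timing: 10 min room-temperature compound-enzyme preincubation before glucose addition / Measured by: A340 of NADH / Repeats: three replicates per compound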

Chain of Hexokinase-4 (Homo sapiens) (P35557 whole entry, looked up): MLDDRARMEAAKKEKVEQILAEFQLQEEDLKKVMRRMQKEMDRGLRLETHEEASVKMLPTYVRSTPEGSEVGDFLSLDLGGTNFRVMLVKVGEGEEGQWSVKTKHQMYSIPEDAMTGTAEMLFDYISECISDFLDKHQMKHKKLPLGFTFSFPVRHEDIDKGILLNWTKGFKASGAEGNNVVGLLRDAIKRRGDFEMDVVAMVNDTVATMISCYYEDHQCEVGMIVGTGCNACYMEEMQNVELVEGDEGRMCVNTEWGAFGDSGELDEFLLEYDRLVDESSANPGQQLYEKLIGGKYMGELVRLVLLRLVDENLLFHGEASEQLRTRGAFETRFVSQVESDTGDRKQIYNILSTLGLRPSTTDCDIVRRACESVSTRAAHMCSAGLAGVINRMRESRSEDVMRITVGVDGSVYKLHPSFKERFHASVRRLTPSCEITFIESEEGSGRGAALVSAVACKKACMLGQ

Structure (SMILES) | outcome | inhibition
CN(C)c1ccc(C(=O)Nc2cc(Cl)ccc2C(=O)O)cc1 | inactive | 
O=c1c2cc(C(F)(F)F)ccc2sn1-c1ccccc1 |  | 45.7% (active)
O=C1c2ccccc2S(=O)N1c1ccc(Cl)cc1 (stereo not drawn) |  | 37.2% (active)
O=C(Nc1cc(Cl)ccc1C(=O)O)c1ccc(C2CCCC2)cc1 |  | 21.1% (active)
Cc1ccc(-n2sc3cc(F)ccc3c2=O)c(C)c1 |  | 55.6% (active)
O=c1c2ccccc2sn1-c1ccc(Cl)cc1Cl |  | 65.6% (active)
O=C(Cn1sc2cc(F)ccc2c1=O)Nc1ccccc1 |  | 39.6% (active)
COc1cc(C(=O)Nc2cc(Cl)ccc2C(=O)O)cc(OC)c1OC | inactive | 
O=C(Cn1sc2ccccc2c1=O)Nc1ccc(F)cc1 |  | 1.7%
COc1ccccc1-n1sc2ccccc2c1=O |  | 55% (active)
O=c1c2c(Br)cccc2sn1-c1ccccc1 |  | 12.5% (active)
CCCc1ccc(C(=O)Nc2cc(Cl)ccc2C(=O)O)cc1 |  | 16.8% (active)
COC(=O)c1ccc(Cl)cc1NC(=O)c1ccccc1OC | inactive | 
O=C(Cn1sc2ccccc2c1=O)Nc1ccc(C(F)(F)F)cc1 |  | 23.8% (active)
Cn1c2ccccc2c(=O)n1-c1ccccc1 | inactive | 
O=C1c2ccccc2S(=O)N1c1cccc(F)c1 (stereo not drawn) |  | 8.84%
O=C1c2cccc(Br)c2SCN1c1ccccc1 |  | 5.5%
CC(=O)Nc1ccc2c(=O)n(-c3ccccc3)sc2c1 | inactive | 
O=c1c2ccccc2sn1-c1cccc(Cl)c1 |  | 34.9% (active)

Structure (SMILES) | outcome | inhibition
O=C(Cn1sc2ccccc2c1=O)Nc1ccccc1 |  | 7.03%
COc1ccc(NC(=O)Nc2ccccc2C(=O)O)cc1 |  | 5.1%
O=c1cc(-c2ccccc2)sn1-c1ccccc1 | inactive | 
O=C(Nc1cc(Cl)ccc1C(=O)O)c1ccc(Cl)cc1 | inactive | 
O=C(O)c1ccc(Cl)cc1NC(=O)N1CCOCC1 | inactive | 
O=C(Cn1sc2ccccc2c1=O)Nc1cccc(F)c1 |  | 14.3% (active)
O=c1c2ccccc2sn1-c1ccc(Cl)cc1 |  | 35.6% (active)
COc1cccc(C(=O)Nc2cc(Cl)ccc2C(=O)O)c1 | inactive | 
Cc1ccccc1N1Cc2ccccc2C1=O | inactive | 
COc1ccc2sn(-c3ccccc3)c(=O)c2c1 |  | 13.6% (active)
O=c1s[nH]c2ccccc12 |  | 48.8% (active)
O=C(Nc1cc(Cl)ccc1C(=O)O)c1ccc2ccccc2c1 |  | 11.5% (active)
O=c1c2ccccc2sn1-c1ccccc1F |  | 28.9% (active)
O=C(Nc1cc(Cl)ccc1C(=O)O)c1ccc(C2CCC2)cc1 |  | 35.4% (active)
O=c1c2ccccc2sn1-c1cccc(F)c1 |  | 28.2% (active)
OB1OCc2cc(C(F)(F)F)ccc21 | inactive | 
CCc1ccc(C(=O)Nc2cc(Br)ccc2C(=O)O)cc1 | inactive | 
Cn1sc2ccccc2c1=O | inactive | 
O=C(Cn1sc2ccccc2c1=O)Nc1cccc(C(F)(F)F)c1 |  | 9.3%
